# Laboratory results taken from PubChem BioAssay AID602309 (Southern Research Specialized Biocontainment Screening …, 2012).
# Activity calls are given as the source filed them.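 The calls were made as follows: active = inhibition of 30% or more at any tested concentration; inactive = the rest.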
# Target: M17 leucyl aminopeptidase (Plasmodium falciparum 3D7)
# Test: PfM17LAP leucine aminopeptidase inhibitors, dose response, biochemical, QFRET, set 3 (AID 602309)
# Details: purified rPfM17LAP, H-Leu-NHMec fluorogenic cleavage
# In short: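 Measured by: fluorescence at 370/460 nm; material: purified recombinant Plasmodium falciparum M17 leucine aminopeptidase (rPFM17LAP); amount: rPFM17LAP enzyme at 5 µg/mL final; benchmarks: full reaction wells versus no-enzyme background wells; doses: 10-point twofold dilution series, 100 down to 0.2 µM; timing: enzyme reaction 90 min at room temperature; also added: H-Leu-NHMec substrate, 0.1 mM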
row,Compound,IC50 [nM]
1,CCC(C)Oc1ccc(CC(=O)NO)cc1 (stereo not drawn),2270
2,CCCCOc1cccc(CC(=O)NO)c1,2260
3,CCCCOc1ccc(C(C)C(=O)NO)cc1 (stereo not drawn),2160
4,O=C(NO)c1ccc2ccccc2c1,46300
5,CCCOc1ccc(CC(=O)NO)cc1,1390

# Same assay, conditions: purified rPfM17LAP, H-Leu-NHMec fluorogenic cleavage; at 100 µM (top of the series)
row,Compound,inhibition
1,CN(C)CCOc1ccc(CC(=O)O)cc1,inactive
2,CCCCOc1ccc(C(C)(C)C(=O)NO)cc1,inactive
3,CCCCOc1cccc(CC(=O)OC)c1,inactive
4,CCCCOc1ccc(CN(O)C(C)=O)cc1,inactive
5,CCCOc1ccc(CC(=O)O)cc1,inactive
6,CCCCOc1ccc(CN(O)C(=O)c2ccccc2)cc1,inactive
7,CCCCOc1ccc(C(C)C(=O)OC)cc1 (stereo not drawn),inactive
8,CCCCOc1ccc(C(C)(C)C(=O)O)cc1,inactive
